These results are taken from ChEMBL document CHEMBL4257503, “N-Acetyl-3-aminopyrazoles block the non-canonical NF-kB cascade by selectively inhibiting NIK” (Medchemcomm, 2018).

Molecules are shown by their SMILES. Calls of active or inactive are those of the source. No cut-off for these calls is given here.

Data set [1] addresses Mitogen-activated protein kinase 1 (Homo sapiens, UniProt P28482). Put plainly: Inhibition of ERK2 (unknown origin).
Data set [2] concerns the target Glycogen synthase kinase-3 beta (Homo sapiens, UniProt P49841). Put plainly: Inhibition of GSK3-beta (unknown origin).
For data set [3], the target named is Serine/threonine-protein kinase TAO2 (Homo sapiens, UniProt Q9UL54). Put plainly: Inhibition of TAOK2 (unknown origin).
Sequence of Serine/threonine-protein kinase TAO2 (Q9UL54 whole entry): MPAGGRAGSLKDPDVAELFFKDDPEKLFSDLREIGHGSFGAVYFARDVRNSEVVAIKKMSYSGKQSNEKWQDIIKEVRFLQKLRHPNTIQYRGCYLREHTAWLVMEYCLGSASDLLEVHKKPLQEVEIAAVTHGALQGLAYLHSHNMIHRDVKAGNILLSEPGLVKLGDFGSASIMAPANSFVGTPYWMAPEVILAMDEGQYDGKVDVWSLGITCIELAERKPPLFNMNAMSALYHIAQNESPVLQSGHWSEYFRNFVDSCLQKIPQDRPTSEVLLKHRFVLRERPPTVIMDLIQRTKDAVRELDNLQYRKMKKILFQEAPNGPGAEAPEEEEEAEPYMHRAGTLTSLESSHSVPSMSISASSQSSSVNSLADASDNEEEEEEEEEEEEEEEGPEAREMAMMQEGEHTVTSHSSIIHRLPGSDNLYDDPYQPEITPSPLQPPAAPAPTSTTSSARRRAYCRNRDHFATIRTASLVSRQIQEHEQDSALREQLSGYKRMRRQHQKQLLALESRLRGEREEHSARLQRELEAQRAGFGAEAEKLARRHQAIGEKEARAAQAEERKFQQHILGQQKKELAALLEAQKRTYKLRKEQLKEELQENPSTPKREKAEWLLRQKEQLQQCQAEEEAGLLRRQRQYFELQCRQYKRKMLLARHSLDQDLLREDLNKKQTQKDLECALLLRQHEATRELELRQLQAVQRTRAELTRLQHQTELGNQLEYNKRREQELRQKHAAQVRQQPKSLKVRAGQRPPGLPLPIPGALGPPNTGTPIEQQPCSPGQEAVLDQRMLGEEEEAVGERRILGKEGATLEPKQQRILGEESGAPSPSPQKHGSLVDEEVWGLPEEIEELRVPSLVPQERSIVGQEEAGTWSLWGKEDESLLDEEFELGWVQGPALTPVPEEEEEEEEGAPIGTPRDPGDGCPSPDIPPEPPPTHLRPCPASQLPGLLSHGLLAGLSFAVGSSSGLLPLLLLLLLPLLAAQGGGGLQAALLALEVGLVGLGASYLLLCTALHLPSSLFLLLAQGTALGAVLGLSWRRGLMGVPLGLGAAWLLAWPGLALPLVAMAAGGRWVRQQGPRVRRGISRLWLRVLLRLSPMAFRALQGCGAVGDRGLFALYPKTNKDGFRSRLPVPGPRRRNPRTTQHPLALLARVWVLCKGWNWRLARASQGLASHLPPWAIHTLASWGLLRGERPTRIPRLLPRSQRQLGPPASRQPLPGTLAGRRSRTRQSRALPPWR
The next data set concerns the target Ephrin type-A receptor 6 (Homo sapiens, UniProt Q9UF33). Put plainly: Inhibition of EPHA6 (unknown origin).
The target in data set [4] is Proto-oncogene tyrosine-protein kinase Src (Homo sapiens, UniProt P12931). Put plainly: Inhibition of GST/His-tagged SRC (unknown origin).
Sequence of Proto-oncogene tyrosine-protein kinase Src (P12931 2-536 limits assumed): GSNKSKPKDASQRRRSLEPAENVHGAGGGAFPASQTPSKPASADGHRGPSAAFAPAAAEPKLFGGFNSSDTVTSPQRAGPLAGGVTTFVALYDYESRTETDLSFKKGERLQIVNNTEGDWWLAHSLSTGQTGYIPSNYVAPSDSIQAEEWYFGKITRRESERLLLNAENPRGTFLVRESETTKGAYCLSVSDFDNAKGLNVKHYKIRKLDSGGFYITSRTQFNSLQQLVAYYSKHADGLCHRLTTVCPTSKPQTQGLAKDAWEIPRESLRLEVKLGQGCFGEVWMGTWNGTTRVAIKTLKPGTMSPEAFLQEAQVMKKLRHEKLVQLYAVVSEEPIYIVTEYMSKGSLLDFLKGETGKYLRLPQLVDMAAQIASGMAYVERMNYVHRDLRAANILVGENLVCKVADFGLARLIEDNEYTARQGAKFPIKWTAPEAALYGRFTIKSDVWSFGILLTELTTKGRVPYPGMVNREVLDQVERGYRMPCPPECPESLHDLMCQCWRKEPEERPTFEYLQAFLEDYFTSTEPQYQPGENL
In data set [5] the target is Serine/threonine-protein kinase B-raf (Homo sapiens, UniProt P15056). Put plainly: Inhibition of wild-type B-RAF (unknown origin).
Sequence of Serine/threonine-protein kinase B-raf (P15056 whole entry): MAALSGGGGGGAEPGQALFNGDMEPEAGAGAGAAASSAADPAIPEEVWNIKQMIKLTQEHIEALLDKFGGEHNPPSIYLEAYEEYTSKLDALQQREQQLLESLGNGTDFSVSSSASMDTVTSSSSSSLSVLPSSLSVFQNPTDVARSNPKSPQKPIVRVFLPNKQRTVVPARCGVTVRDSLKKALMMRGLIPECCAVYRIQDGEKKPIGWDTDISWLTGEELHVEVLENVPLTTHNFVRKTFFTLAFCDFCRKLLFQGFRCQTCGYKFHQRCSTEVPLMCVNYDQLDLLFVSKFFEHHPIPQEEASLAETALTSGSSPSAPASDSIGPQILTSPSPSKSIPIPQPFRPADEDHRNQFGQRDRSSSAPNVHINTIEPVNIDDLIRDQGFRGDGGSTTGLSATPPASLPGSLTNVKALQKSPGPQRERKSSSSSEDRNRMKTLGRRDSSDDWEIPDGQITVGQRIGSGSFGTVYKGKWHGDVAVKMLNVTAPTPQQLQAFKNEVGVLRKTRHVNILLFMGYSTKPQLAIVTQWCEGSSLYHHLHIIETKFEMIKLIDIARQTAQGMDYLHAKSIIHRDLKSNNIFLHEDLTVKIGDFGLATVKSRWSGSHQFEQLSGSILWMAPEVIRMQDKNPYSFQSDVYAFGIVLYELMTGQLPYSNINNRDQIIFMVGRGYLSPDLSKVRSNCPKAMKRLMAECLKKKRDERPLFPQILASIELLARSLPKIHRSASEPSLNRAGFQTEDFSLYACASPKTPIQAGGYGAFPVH
The next data set has as its system MDA-MB-231. Put plainly: Inhibition of NFkappaB activation in human MDA-MB-231 cells at 100 uM after 6 hrs by dual luciferase reporter gene assay relative to control. Format: cell-based. The method, boiled down: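 Cells were nucleofected with the pGL4.32 NF-κB-RE firefly luciferase and pGL4.74 TK-Renilla plasmids (3 µg, 10:1 ratio) and cultured for 24 h at 37 °C. Compound (10, 25, 50 or 100 µM) was then added for 6 h. Firefly luminescence was normalised to Renilla from the same sample and expressed as % of vehicle control. Means ± SD of three independent experiments.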
A general note: A reporter such as luciferase makes a cellular process visible.

Data set [6] deals with Serine/threonine-protein kinase tousled-like 1 (Homo sapiens, UniProt Q9UKI8). Put plainly: Inhibition of TLK1 (unknown origin).
Data set [7] concerns the target Homeodomain-interacting protein kinase 1 (Homo sapiens, UniProt Q86Z02). Put plainly: Inhibition of HIPK1 (unknown origin).
The species named for a further data set is Mus musculus. Put plainly: Inhibition of mouse NIK kinase domain V480L mutant.
For data set [8], the target named is Serine/threonine-protein kinase PLK1 (Homo sapiens, UniProt P53350). Put plainly: Inhibition of PLK1 (unknown origin).
Data set [9] addresses Tyrosine-protein kinase CSK (Homo sapiens, UniProt P41240). Put plainly: Inhibition of CSK (unknown origin).
A short description of data set [10]: Cytotoxicity against human SKBR3 cells assessed as cell viability at 100 uM after 6 hrs by CellTiter Glo luminescent assay relative to control. The format is cell-based, SK-BR-3. To be noted: read-out: Activity. The method, boiled down:
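Cells seeded at 5 x 10^3 per well and exposed for 6 h to the compound (10, 25, 50 or 100 µM) or to DMSO vehicle. Viability was read as intracellular ATP by CellTiter Glo luminescence.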

For data set [11], the target named is Tyrosine-protein kinase SYK (Homo sapiens, UniProt P43405). Put plainly: Inhibition of SYK (unknown origin).
Data set [12] addresses Epidermal growth factor receptor (Homo sapiens, UniProt P00533). Put plainly: Inhibition of wild-type EGFR (unknown origin).
Data set [13] concerns the target Cyclin-dependent kinase 1/cyclin B1 (Homo sapiens, UniProt P06493). Put plainly: Inhibition of CDK1/Cyclin B1 (unknown origin). Format: protein-complex assay.
For data set [14], the target named is Serine/threonine-protein kinase 4 (Homo sapiens, UniProt Q13043). Put plainly: Inhibition of MST1 (unknown origin).
Sequence of Serine/threonine-protein kinase 4 (Q13043 whole entry): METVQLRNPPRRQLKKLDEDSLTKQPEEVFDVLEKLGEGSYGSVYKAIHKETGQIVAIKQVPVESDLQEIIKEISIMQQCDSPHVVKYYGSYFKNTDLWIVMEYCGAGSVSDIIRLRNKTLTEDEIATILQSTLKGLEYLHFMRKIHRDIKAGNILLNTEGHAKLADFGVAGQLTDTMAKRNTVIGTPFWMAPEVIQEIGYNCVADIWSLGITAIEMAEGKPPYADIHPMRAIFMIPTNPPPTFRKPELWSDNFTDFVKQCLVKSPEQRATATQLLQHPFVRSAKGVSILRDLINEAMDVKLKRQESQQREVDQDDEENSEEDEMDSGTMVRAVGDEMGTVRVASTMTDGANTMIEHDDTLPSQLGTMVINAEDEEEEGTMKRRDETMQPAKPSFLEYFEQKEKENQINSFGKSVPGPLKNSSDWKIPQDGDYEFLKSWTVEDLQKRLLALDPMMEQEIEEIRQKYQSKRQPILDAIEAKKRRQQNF
Data set [15] deals with Dual specificity protein kinase CLK1 (Homo sapiens, UniProt P49759). Put plainly: Inhibition of CLK1 (unknown origin).

Sequence of Tyrosine-protein kinase CSK (P41240 whole entry): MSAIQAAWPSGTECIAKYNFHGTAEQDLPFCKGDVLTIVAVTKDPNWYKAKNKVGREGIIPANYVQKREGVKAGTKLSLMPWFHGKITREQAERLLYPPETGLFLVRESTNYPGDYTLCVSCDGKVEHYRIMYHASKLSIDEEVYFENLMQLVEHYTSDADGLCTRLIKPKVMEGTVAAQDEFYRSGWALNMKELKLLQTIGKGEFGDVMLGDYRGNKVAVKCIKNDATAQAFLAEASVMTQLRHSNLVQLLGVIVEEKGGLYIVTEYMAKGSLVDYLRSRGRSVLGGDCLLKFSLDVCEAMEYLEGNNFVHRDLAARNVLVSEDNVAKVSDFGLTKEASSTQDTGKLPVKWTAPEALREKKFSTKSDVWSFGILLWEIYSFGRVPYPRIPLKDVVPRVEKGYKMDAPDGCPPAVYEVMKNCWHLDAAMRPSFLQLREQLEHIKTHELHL
Sequence of Mitogen-activated protein kinase 1 (P28482 whole entry): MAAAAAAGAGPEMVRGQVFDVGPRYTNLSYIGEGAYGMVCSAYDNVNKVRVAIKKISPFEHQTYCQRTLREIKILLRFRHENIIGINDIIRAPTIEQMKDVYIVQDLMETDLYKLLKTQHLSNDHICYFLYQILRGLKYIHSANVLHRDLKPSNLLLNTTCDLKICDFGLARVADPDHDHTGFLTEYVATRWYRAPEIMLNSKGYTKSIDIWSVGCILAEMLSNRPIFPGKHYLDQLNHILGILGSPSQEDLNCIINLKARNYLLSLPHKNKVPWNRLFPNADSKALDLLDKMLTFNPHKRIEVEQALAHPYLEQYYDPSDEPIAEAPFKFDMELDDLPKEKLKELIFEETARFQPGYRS
Sequence of Ephrin type-A receptor 6 (Q9UF33 whole entry): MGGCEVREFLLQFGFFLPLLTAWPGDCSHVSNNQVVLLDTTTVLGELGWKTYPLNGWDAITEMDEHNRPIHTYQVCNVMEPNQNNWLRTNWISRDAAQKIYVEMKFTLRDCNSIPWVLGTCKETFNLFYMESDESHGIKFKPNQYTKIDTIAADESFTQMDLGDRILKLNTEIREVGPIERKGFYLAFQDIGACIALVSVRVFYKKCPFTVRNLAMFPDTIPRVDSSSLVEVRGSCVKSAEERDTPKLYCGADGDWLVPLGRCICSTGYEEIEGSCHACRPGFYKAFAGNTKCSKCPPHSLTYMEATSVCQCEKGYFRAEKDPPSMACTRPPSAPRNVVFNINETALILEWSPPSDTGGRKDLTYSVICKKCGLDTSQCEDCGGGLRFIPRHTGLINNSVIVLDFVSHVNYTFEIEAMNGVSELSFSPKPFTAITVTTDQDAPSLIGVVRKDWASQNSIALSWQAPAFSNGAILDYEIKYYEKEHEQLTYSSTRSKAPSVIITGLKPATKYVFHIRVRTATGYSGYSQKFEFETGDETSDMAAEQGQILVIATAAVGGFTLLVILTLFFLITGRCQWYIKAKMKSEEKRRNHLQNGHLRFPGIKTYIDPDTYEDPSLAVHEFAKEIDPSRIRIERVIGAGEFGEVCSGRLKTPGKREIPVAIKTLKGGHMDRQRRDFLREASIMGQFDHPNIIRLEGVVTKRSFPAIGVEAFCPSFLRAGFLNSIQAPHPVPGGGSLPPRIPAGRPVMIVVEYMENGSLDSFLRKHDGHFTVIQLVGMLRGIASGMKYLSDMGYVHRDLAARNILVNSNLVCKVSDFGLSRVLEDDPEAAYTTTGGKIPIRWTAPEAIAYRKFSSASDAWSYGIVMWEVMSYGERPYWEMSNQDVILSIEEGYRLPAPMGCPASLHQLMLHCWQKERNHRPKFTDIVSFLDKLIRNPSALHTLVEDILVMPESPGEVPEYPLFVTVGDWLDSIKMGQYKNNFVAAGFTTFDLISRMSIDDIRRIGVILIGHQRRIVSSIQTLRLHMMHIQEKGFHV

For orientation: IC50 means the concentration at which inhibition is half-maximal. The low end stands for greater potency, the high end for weaker potency. By inhibition is commonly meant the drop in the measured response relative to a control, in per cent. In the case of `CC(=O)n1nc(C)c(-c2ccc(Cl)c(Cl)c2)c1N`, the IC50 (in data set [1]; in data set [2]; in [3]; at Ephrin type-A receptor 6; in data set [4]; in data set [5]) was greater than 100 µM each time. Besides, the IC50 in data set [6], in data set [7], in data set [8], in data set [9], in data set [11] and in [12] was greater than 100 µM each time. Also, the IC50 in data set [13], in data set [14] and in data set [15] was greater than 100 µM each time. Also, the inhibition with MDA-MB-231 was -0.77%. Further, the inhibition result in the data set filed under Mus musculus was “inactive”. The viability at 6 h, 100 µM in [10] is no less than 80%.
